# Data from paper PMC2984665 (Phytochemistry, 2010).
# What was measured:
# [1] = biological target: serine protease chymotrypsin (Bos taurus, UniProt P00766); assay: chymotrypsin chemiluminescent assay with and without detergent; format: biochemical; conditions: read-out: IC50, inhibition of chymotrypsin; without detergent
# Summary of the method: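 Serine protease chymotrypsin, standard chemiluminescent read-out. Each test compound run in parallel without detergent and with 0.01% (v/v) Triton added, to screen for aggregation-based inhibition; IC50 derived under each condition.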
# [2] = stability of the isolated pure compounds on storage; format: physicochemical; conditions: pure isolated compound; decomposition followed by discoloration and LC-MS
Substance,IC50 [1] [µM],stability after isolation in pure form [2]
Sebestenoid C [Compound 3],33,stable
Sebestenoid D [Compound 4],27,decomposed rapidly
Sebestenoid B [Compound 2],–,decomposed rapidly
Sebestenoid A [Compound 1],–,stable
